Consider 74 molecules from ChEMBL document CHEMBL4371075, “α-Amino Diphenyl Phosphonates as Novel Inhibitors of Escherichia coli ClpP Protease” (J Med Chem, 2019).

What is called inhibition is the change of the read-out against control, counted positive when it falls. Read a high inhibition as a strong effect.

Sequence of ATP-dependent Clp protease proteolytic subunit (Escherichia coli (strain K12)) (P0A6G7 whole entry): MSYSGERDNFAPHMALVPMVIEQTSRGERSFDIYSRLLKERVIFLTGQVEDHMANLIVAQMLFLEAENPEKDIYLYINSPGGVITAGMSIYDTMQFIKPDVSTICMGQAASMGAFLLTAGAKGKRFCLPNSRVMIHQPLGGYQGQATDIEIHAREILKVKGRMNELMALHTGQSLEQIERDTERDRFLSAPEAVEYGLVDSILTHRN

The experiment has as its target ATP-dependent Clp protease proteolytic subunit (Escherichia coli (strain K12)) (UniProt P0A6G7). Nature of the experiment: Inhibition of Escherichia coli C-terminal His6-tagged ClpP expressed Escherichia coli SG1146a at 200 uM using Suc-LY-AMC as substrate preincubated for 10 mins followed by substrate addition and measured over 1 hr by fluorescence assay relative to control. The gist of the method: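 E. coli ClpP (625 nM) in 100 mM NaCl, 100 mM Hepes pH 7.5, 0.05% Brij 35, preincubated with compound (200 µM final, triplicates) 10 min at 30 °C. Suc-LY-AMC added (75 µM), fluorescence (ex 350/em 435 nm) followed over 1 h at 30 °C. Inhibition relative to 2% DMSO vehicle; Z-LY-CMK (200 µM) positive control; plates valid at Z' > 0.6.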
As for `N=C(N)Nc1ccc(C(NS(=O)(=O)c2ccc(C(F)(F)F)cc2)P(=O)(Oc2ccccc2)Oc2ccccc2)cc1` (centres undefined), the inhibition amounted to 27%.
Regarding `CN(C)C(=O)Nc1ccc(C(NC(=O)OCc2ccccc2)P(=O)(Oc2ccccc2)Oc2ccccc2)cc1` (centres undefined), the inhibition was found to be 22%.
As for `N=C(N)Nc1ccc(CC(NC(=O)OCc2c(F)c(F)c(F)c(F)c2F)P(=O)(Oc2ccccc2)Oc2ccccc2)cc1` (centres undefined), the figure is 25%.
`O=C(NC(CCc1ccccc1)P(=O)(Oc1ccccc1)Oc1ccccc1)OCc1ccccc1` (centres undefined) returned an inhibition of less than 1%.
As for `CS(=O)(=O)Nc1ccc(CCC(NC(=O)OCc2ccccc2)P(=O)(Oc2ccccc2)Oc2ccccc2)cc1` (centres undefined), the figure is 10%; as for `N=C(N)N1CCC(C(NS(=O)(=O)CCOc2ccccc2)P(=O)(Oc2ccccc2)Oc2ccccc2)CC1` (centres undefined), 27%.
In the case of `N=C(N)Nc1ccc(C(NS(=O)(=O)c2ccccc2)P(=O)(Oc2ccccc2)Oc2ccccc2)cc1` (centres undefined) it was 29%; in that of `O=C(NC(c1cc([N+](=O)[O-])ccc1Cl)P(=O)(Oc1ccccc1)Oc1ccccc1)OCc1ccccc1` (centres undefined), 6%.
For the molecule `COc1ccc(CC(NC(=O)OCc2ccccc2)P(=O)(Oc2ccccc2)Oc2ccccc2)cc1` (centres undefined), the inhibition was determined as 6%.
As for `O=C(NC(COCc1ccccc1)P(=O)(Oc1ccccc1)Oc1ccccc1)OCc1ccccc1` (centres undefined), the figure is 4%; as for `O=C(NC(c1cccc([N+](=O)[O-])c1)P(=O)(Oc1ccccc1)Oc1ccccc1)OCc1ccccc1` (centres undefined), 6%.
With `COC(=O)NC(c1cccc(N)c1)P(=O)(Oc1ccc(NC(C)=O)cc1)Oc1ccc(NC(C)=O)cc1` (centres undefined), the inhibition was determined as 12%.
In the case of `O=C(NC(Cc1ccccc1)P(=O)(Oc1ccccc1)Oc1ccccc1)OCc1ccccc1` (centres undefined) it was 7%; in that of `CC(=O)Nc1ccc(C(NC(=O)OCc2ccccc2)P(=O)(Oc2ccccc2)Oc2ccccc2)cc1` (centres undefined), 8%; in that of `O=C(NC(C1CCNCC1)P(=O)(Oc1ccccc1)Oc1ccccc1)OCc1ccccc1` (centres undefined), 30%.
As for `N=C(N)Nc1ccc(CC(NC(=O)OCCC(F)(F)C(F)(F)C(F)(F)C(F)(F)C(F)(C(F)(F)F)C(F)(F)F)P(=O)(Oc2ccccc2)Oc2ccccc2)cc1` (centres undefined), the figure is 55%; as for `N#C[C@@H](NC(=O)OCc1ccccc1)c1cccc(N)c1`, 8%.
For the molecule `O=C(NC(c1ccc2ccccc2c1)P(=O)(Oc1ccccc1)Oc1ccccc1)OCc1ccccc1` (centres undefined), the inhibition amounted to 51%.
As for `COC(=O)NC(Cc1ccc(C(F)(F)F)cc1)P(=O)(Oc1ccc(NC(C)=O)cc1)Oc1ccc(NC(C)=O)cc1` (centres undefined), the figure is 20%; as for `C#CCCCOC(=O)NC(Cc1ccc(NC(=N)N)cc1)P(=O)(Oc1ccccc1)Oc1ccccc1` (centres undefined), 23%; as for `N=C(N)c1ccc(C(NC(=O)OCc2ccccc2)P(=O)(Oc2ccccc2)Oc2ccccc2)cc1` (centres undefined), 30%.
On to `O=C(NC(c1ccc2occc2c1)P(=O)(Oc1ccccc1)Oc1ccccc1)OCc1ccccc1` (centres undefined), for which the inhibition is 6%.
Molecule `N=C(N)N1CCC(C(NC(=O)c2ccco2)P(=O)(Oc2ccccc2)Oc2ccccc2)CC1` (centres undefined) came in with an inhibition of 24%.
As for `N#Cc1cccc(C(NC(=O)OCc2ccccc2)P(=O)(Oc2ccccc2)Oc2ccccc2)c1` (centres undefined), the figure is 15%; as for `N=C(N)N1CCC(C(NC(=O)c2cccnc2)P(=O)(Oc2ccccc2)Oc2ccccc2)CC1` (centres undefined), 13%; as for `NCC1CCC(C(NC(=O)OCc2ccccc2)P(=O)(Oc2ccccc2)Oc2ccccc2)CC1` (centres undefined), 15%.
As for `O=C(NC(Cc1ccc(O)cc1)P(=O)(O)Oc1ccccc1)OCc1ccccc1` (centres undefined), the figure is 11%.
Molecule `COc1ccc(CC(=O)NC(C2CCN(C(=N)N)CC2)P(=O)(Oc2ccccc2)Oc2ccccc2)cc1` (centres undefined) came in with an inhibition of 13%.
As for `CSCCC(NC(=O)[C@H](CCCCN)NC(=O)OCc1ccccc1)P(=O)(Oc1ccccc1)Oc1ccccc1` (some centres undefined), the figure is 4%; as for `CC(C)C[C@H](NC(=O)OCc1ccccc1)C(=O)NC(Cc1ccc(O)cc1)P(=O)(Oc1ccccc1)Oc1ccccc1` (some centres undefined), less than 1%; as for `COP(=O)(Oc1ccccc1)C(Cc1ccc(O)cc1)NC(=O)OCc1ccccc1` (centres undefined), 14%.
In turn, `N=C(N)NCCCC(NC(=O)OCc1ccccc1)P(=O)(Oc1ccccc1)Oc1ccccc1` (centres undefined) yielded an inhibition of 15%.
As for `CC(=O)Nc1ccc(OP(=O)(Oc2ccc(NC(C)=O)cc2)C(Cc2ccccc2)NC(=O)OCc2ccccc2)cc1` (centres undefined), the figure is 9%; as for `CN(C)C(=O)Nc1ccc(CC(NC(=O)OCc2ccccc2)P(=O)(Oc2ccccc2)Oc2ccccc2)cc1` (centres undefined), 9%; as for `N#C[C@H](Cc1ccccc1)NC(=O)OCc1ccccc1`, less than 1%.
`N#C[C@H](Cc1ccc(O)cc1)NC(=O)OCc1ccccc1` came in with an inhibition of less than 1%.
In the case of `COC(=O)NC(c1cccc(C(=N)N)c1)P(=O)(Oc1ccccc1)Oc1ccccc1` (centres undefined) it was 30%; in that of `O=C(NC(c1cccnc1)P(=O)(Oc1ccccc1)Oc1ccccc1)OCc1ccccc1` (centres undefined), 27%; in that of `CC(C)C[C@H](NC(=O)OCc1ccccc1)C(=O)N[C@H](C#N)Cc1ccc(O)cc1`, 13%.
`N=C(N)N1CC(C(Nc2ncccn2)P(=O)(Oc2ccccc2)Oc2ccccc2)C1` (centres undefined) came in with an inhibition of 12%.
The molecule `C#CCOCCOCCOC(=O)NC(c1ccc(N2CCNCC2)cc1)P(=O)(Oc1ccccc1)Oc1ccccc1` (centres undefined) returned an inhibition of 25%.
Turning to `O=C(NC(c1ccc2c(c1)OCO2)P(=O)(Oc1ccccc1)Oc1ccccc1)OCc1ccccc1` (centres undefined), the inhibition amounted to 6%.
In the case of `N=C(N)Nc1ccc(C(NC(=O)OCc2c(F)c(F)c(F)c(F)c2F)P(=O)(Oc2ccccc2)Oc2ccccc2)cc1` (centres undefined) it was 48%; in that of `O=C(NC(c1ccc2cc(O)ccc2c1)P(=O)(Oc1ccccc1)Oc1ccccc1)OCc1ccccc1` (centres undefined), less than 1%; in that of `CN(C)c1ccc(C(NC(=O)OCc2ccccc2)P(=O)(Oc2ccccc2)Oc2ccccc2)c2ccccc12` (centres undefined), less than 1%.
In the case of `CC(NC(=O)OCc1ccccc1)P(=O)(Oc1ccccc1)Oc1ccccc1` (centres undefined) it was 3%; in that of `O=C(NC(Cc1ccc(O)cc1)P(=O)(Oc1ccccc1)Oc1ccccc1)OCc1ccccc1` (centres undefined), less than 1%; in that of `Nc1cccc(C(NC(=O)OCc2ccc3c(c2)OCO3)P(=O)(Oc2ccccc2)Oc2ccccc2)c1` (centres undefined), 20%.
In the case of `Nc1ccc(C(NC(=O)OCCCC(F)(F)F)P(=O)(Oc2ccccc2)Oc2ccccc2)cc1` (centres undefined) it was less than 1%.
`Cc1ccc(CC(NC(=O)OCc2ccccc2)P(=O)(Oc2ccccc2)Oc2ccccc2)cc1` (centres undefined) displayed an inhibition of 7%.
`N=C(N)N1CCC(C(Nc2ncc(-c3ccccc3)cn2)P(=O)(Oc2ccccc2)Oc2ccccc2)CC1` (centres undefined): the inhibition turned out to be 12%.
Regarding `N=C(N)N1CCC(C(NC(=O)/C=C\c2ccccc2)P(=O)(Oc2ccccc2)Oc2ccccc2)CC1` (centres undefined), the inhibition came to 11%.
Turning to `N=C(N)N1CCC(C(NC(=O)/C=C/c2ccccc2)P(=O)(Oc2ccccc2)Oc2ccccc2)CC1` (centres undefined), the inhibition came to 18%.
As for `COC(=O)NC(c1cccc(N)c1)P(=O)(Oc1ccccc1)Oc1ccccc1` (centres undefined), the figure is 7%.
In the case of `O=C(NC(c1cccc2ccccc12)P(=O)(Oc1ccccc1)Oc1ccccc1)OCc1ccccc1` (centres undefined) it was 6%; in that of `Nc1ccc(C(NC(=O)OCCOc2ccccc2)P(=O)(Oc2ccccc2)Oc2ccccc2)cc1` (centres undefined), 1%.
As for `O=C(NC(Cc1ccc2ccccc2c1)P(=O)(Oc1ccccc1)Oc1ccccc1)OCc1ccccc1` (centres undefined), the figure is less than 1%; as for `CC(=O)Nc1ccc(OP(=O)(Oc2ccc(NC(C)=O)cc2)C(NC(=O)OCc2ccccc2)c2cccc(N)c2)cc1` (centres undefined), 21%; as for `NCCOc1ccc(C(NC(=O)OCc2ccccc2)P(=O)(Oc2ccccc2)Oc2ccccc2)cc1` (centres undefined), 15%.
`O=C(NC(c1ccc([N+](=O)[O-])cc1)P(=O)(Oc1ccccc1)Oc1ccccc1)OCc1ccccc1` (centres undefined) gave an inhibition of 71%.
In the case of `CC(=O)Nc1ccc(OP(=O)(Oc2ccc(NC(C)=O)cc2)C(Cc2ccc(C(F)(F)F)cc2)NC(=O)OCc2ccccc2)cc1` (centres undefined) it was 1%; in that of `O=C(NC(Cc1ccc(F)cc1)P(=O)(Oc1ccccc1)Oc1ccccc1)OCc1ccccc1` (centres undefined), 13%; in that of `N=C(N)N1CCC(C(NC(=O)/C=C/c2ccc3c(c2)OCO3)P(=O)(Oc2ccccc2)Oc2ccccc2)CC1` (centres undefined), 4%.
In the case of `NCCOC(=O)NC(c1ccc(NC(=O)C(F)(F)F)cc1)P(=O)(Oc1ccccc1)Oc1ccccc1` (centres undefined) it was 73%; in that of `N#Cc1cc(C(NC(=O)OCc2ccccc2)P(=O)(Oc2ccccc2)Oc2ccccc2)ccc1N1CCNCC1` (centres undefined), 10%; in that of `CC(C)CC(NC(=O)OCc1ccccc1)P(=O)(Oc1ccccc1)Oc1ccccc1` (centres undefined), 4%.
Turning to `Nc1ccc2cc(C(NC(=O)OCc3ccccc3)P(=O)(Oc3ccccc3)Oc3ccccc3)ccc2c1` (centres undefined), the inhibition was less than 1%.
In the case of `COC(=O)NC(c1cccc2c([N+](=O)[O-])cccc12)P(=O)(Oc1ccccc1)Oc1ccccc1` (centres undefined) it was 17%; in that of `O=C(NC(Cc1cccc(O)c1)P(=O)(Oc1ccccc1)Oc1ccccc1)OCc1ccccc1` (centres undefined), 3%.
In the case of `N=C(N)N1CCC(C(NC(=O)C#Cc2ccc3c(c2)OCO3)P(=O)(Oc2ccccc2)Oc2ccccc2)CC1` (centres undefined) it was 24%.
In the case of `COC(=O)NC(Cc1cccc(C(F)(F)F)c1)P(=O)(Oc1ccccc1)Oc1ccccc1` (centres undefined) it was 4%; in that of `CN(C)c1ccc(C(NC(=O)OCc2ccccc2)P(=O)(Oc2ccccc2)Oc2ccccc2)cc1NS(C)(=O)=O` (centres undefined), 46%.
Turning to `Nc1ccc(C(NC(=O)OCc2c(F)c(F)c(F)c(F)c2F)P(=O)(Oc2ccccc2)Oc2ccccc2)cc1` (centres undefined), the inhibition came to 28%.
As for `COC(=O)NC(c1ccc(NC(=O)C(F)(F)F)cc1)P(=O)(Oc1ccccc1)Oc1ccccc1` (centres undefined), the figure is 64%.
